Experimental data as given in ChEMBL document CHEMBL4014338, “Discovery of Small Molecules as Multi-Toll-like Receptor Agonists with Proinflammatory and Anticancer Activities” (J Med Chem, 2017).
The source made the active and inactive calls. The rule behind the calls is not given here.

How the values were obtained:
Type in all cases: cell-based
[1] = biological target: Toll-like receptor 3 (Homo sapiens) (UniProt O15455); experiment: Agonist activity at human TLR3 expressed in HEK293 cells assessed as induction of NF-kB activation-mediated SEAP production at 25 uM after 24 hrs by HTS assay relative to control
How it was run: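 hTLR3 HEK293 SEAP reporter cells seeded at 5 × 10^4 cells/well for 24 h, exposed to 25 μM for 24 h. Supernatant SEAP detected with QUANTI-Blue (1 h, 37 °C, OD 620 nm). Activation normalized to untreated cells and expressed as fold change.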

[2] = tested on: HEK293; experiment: Cytotoxicity against HEK293 cells at 25 uM; settings: human, hek293, 25 µM
[3] = biological target: T1, Toll-like receptor 3 (Homo sapiens, UniProt O15455); experiment: Agonist activity at human TLR3 expressed in HEK293 cells assessed as induction of NF-kB activation-mediated SEAP production after 24 hrs by HTS assay
T1 sequence (O15455 whole entry): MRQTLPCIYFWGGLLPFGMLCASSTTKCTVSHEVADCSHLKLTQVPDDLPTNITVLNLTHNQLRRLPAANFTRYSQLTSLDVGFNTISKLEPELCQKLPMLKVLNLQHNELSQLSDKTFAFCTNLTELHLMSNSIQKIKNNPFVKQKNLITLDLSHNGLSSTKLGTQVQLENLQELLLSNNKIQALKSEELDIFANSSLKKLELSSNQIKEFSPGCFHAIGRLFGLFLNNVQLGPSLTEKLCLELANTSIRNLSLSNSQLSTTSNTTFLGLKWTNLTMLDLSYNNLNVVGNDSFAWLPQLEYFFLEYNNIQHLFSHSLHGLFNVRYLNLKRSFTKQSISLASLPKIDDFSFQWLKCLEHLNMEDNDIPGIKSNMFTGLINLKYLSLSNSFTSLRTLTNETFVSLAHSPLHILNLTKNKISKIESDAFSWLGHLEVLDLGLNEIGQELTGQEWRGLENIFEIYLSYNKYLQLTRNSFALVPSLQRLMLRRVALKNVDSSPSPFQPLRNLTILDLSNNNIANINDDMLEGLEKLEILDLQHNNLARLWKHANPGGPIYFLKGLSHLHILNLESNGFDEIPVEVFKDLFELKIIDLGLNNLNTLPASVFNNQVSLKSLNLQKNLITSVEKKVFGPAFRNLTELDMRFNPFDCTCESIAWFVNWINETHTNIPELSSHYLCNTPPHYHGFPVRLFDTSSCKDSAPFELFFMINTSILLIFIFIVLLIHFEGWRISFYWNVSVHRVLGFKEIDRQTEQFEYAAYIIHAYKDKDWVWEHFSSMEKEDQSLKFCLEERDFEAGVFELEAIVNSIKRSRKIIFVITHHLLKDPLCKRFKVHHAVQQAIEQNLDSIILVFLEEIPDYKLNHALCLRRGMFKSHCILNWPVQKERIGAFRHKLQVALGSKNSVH
How it was run: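 Stable HEK293 lines expressing a single hTLR plus a SEAP reporter, grown in DMEM/10% FBS with selective antibiotics. Seeded at 5 × 10^4 cells/well for 24 h at 37 °C, then treated 24 h. Supernatant mixed with QUANTI-Blue, 1 h at 37 °C, OD 620 nm. Cognate agonists: Pam3CSK4 (TLR2), poly I:C (TLR3), LPS (TLR4), FLA-BS (TLR5), R848 (TLR7). EC50 as mean ± SD.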

[4] = organism: Homo sapiens; experiment: Activation of NF-kB in HEK293 cells assessed as SEAP production at 30 uM after 24 hrs by HTS assay
How it was run: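 hTLR3-transfected HEK293 cells carrying an NF-κB-inducible SEAP reporter, seeded at 20,000 cells/well in duplicate; library compounds in DMSO at 30 μM final. Poly I:C 5 μg/mL as positive control; cells + medium + DMSO as negative control. SEAP in supernatant read by QUANTI-Blue; hits ranked on RMS values.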

[5] = biological target: Toll-like receptor 3 (Homo sapiens) (UniProt O15455); experiment: Agonist activity at human TLR3 expressed in HEK293 cells assessed as induction of NF-kB activation-mediated SEAP production at 30 uM after 24 hrs by HTS assay
How it was run: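 HTS in HEK293 cells stably expressing human TLR3 plus an NF-κB-inducible SEAP reporter, seeded at 20,000 cells/well and run in duplicate. Library compounds in DMSO at 30 μM final. Poly I:C 5 μg/mL served as positive control and cells + medium + DMSO as negative control. SEAP in supernatant read by QUANTI-Blue; assay quality judged by Z′ factor.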

SMILES: COc1ccc(COc2cc3c(cc2OCc2ccc(OC)c(F)c2)C(O)CC(C)(C)O3)cc1F (stereo not given)
- fold change (FC) [1]: 1.34

SMILES: COc1cc2c(cc1OCc1ccc([N+](=O)[O-])cc1)C=CC(C)(C)O2
- fold change (FC) [1]: 1.19

SMILES: O=[N+]([O-])c1ccc(COc2cc3c(cc2OCc2ccc([N+](=O)[O-])cc2)OC2(C=C3)CCCCC2)cc1
- fold change (FC) [1]: 1

SMILES: CC1(C)CC(=O)c2cc(OCc3ccc(C(F)(F)F)cc3)c(OCc3ccc(C(F)(F)F)cc3)cc2O1
- fold change (FC) [1]: 1.19

SMILES: CC1(C)C=Cc2cc(OCc3ccc(F)c(F)c3)c(OCc3ccc(F)c(F)c3)cc2O1
- fold change (FC) [1]: 0.99

SMILES: CC1(C)C=Cc2cc(OCc3ccc([N+](=O)[O-])cc3)c(OCc3ccc([N+](=O)[O-])cc3)cc2O1
- Activity [2]: Non-Toxic
- EC50 [3]: 22.3 µM
- fold change (FC) [1]: 5.34
- Activity [4]: inactive
- Activity [5]: Active

SMILES: COc1ccc(COc2cc3c(cc2OCc2ccc(OC)c(F)c2)C(=O)CC(C)(C)O3)cc1F
- fold change (FC) [1]: 1.08

SMILES: CC1(C)CC(O)c2cc(OCc3ccc(F)c(F)c3)c(OCc3ccc(F)c(F)c3)cc2O1 (stereo not given)
- fold change (FC) [1]: 0.95

SMILES: O=[N+]([O-])c1ccc(COc2cc3c(cc2OCc2ccc([N+](=O)[O-])cc2)OC2(C=C3)CCCCCC2)cc1
- fold change (FC) [1]: 1.07

SMILES: COc1ccc(COc2cc3c(cc2OCc2ccc(OC)c(F)c2)OC(C)(C)C=C3)cc1F
- fold change (FC) [1]: 1.06

SMILES: CCC1(CC)C=Cc2cc(OCc3ccc([N+](=O)[O-])cc3)c(OCc3ccc([N+](=O)[O-])cc3)cc2O1
- fold change (FC) [1]: 1.16

SMILES: CC1(C)CC(O)c2cc(OCc3ccc([N+](=O)[O-])c(F)c3)c(OCc3ccc([N+](=O)[O-])c(F)c3)cc2O1 (stereo not given)
- fold change (FC) [1]: 2.34

SMILES: CC1(C)CC(O)c2cc(OCc3ccc([N+](=O)[O-])cc3)c(OCc3ccc([N+](=O)[O-])cc3)cc2O1 (stereo not given)
- EC50 [3]: 42.5 µM
- fold change (FC) [1]: 2.5

SMILES: CC1(C)C=Cc2cc(OC(=O)c3ccc([N+](=O)[O-])cc3)c(OC(=O)c3ccc([N+](=O)[O-])cc3)cc2O1
- fold change (FC) [1]: 1.65

SMILES: CC1(C)CC(=O)c2cc(OCc3ccc(F)c(F)c3)c(OCc3ccc(F)c(F)c3)cc2O1
- fold change (FC) [1]: 1.22

SMILES: CC1(C)C=Cc2cc(OCc3ccccc3)c(OCc3ccccc3)cc2O1
- fold change (FC) [1]: 1.09

SMILES: CC1(C)C=Cc2cc(OCc3ccc([N+](=O)[O-])c(F)c3)c(OCc3ccc([N+](=O)[O-])c(F)c3)cc2O1
- fold change (FC) [1]: 1.24

SMILES: CC1(C)C=Cc2cc(OCc3ccccc3[N+](=O)[O-])c(OCc3ccccc3[N+](=O)[O-])cc2O1
- fold change (FC) [1]: 1.08

SMILES: CC1(C)C=Cc2cc(OCc3ccc(C(F)(F)F)cc3)c(OCc3ccc(C(F)(F)F)cc3)cc2O1
- fold change (FC) [1]: 0.99

SMILES: CC1(C)CC(O)c2cc(OCc3ccc(C(F)(F)F)cc3)c(OCc3ccc(C(F)(F)F)cc3)cc2O1 (stereo not given)
- fold change (FC) [1]: 2.36

SMILES: CC1(C)CC(=O)c2cc(OCc3ccc([N+](=O)[O-])c(F)c3)c(OCc3ccc([N+](=O)[O-])c(F)c3)cc2O1
- fold change (FC) [1]: 1.22

SMILES: CC1(C)C=Cc2cc(OCc3cccc([N+](=O)[O-])c3)c(OCc3cccc([N+](=O)[O-])c3)cc2O1
- fold change (FC) [1]: 1.1

SMILES: CC1(C)C=Cc2cc(O)c(OCc3ccc([N+](=O)[O-])cc3)cc2O1
- fold change (FC) [1]: 1.17

SMILES: O=[N+]([O-])c1ccc(COc2cc3c(cc2OCc2ccc([N+](=O)[O-])cc2)OC2(C=C3)CCCC2)cc1
- fold change (FC) [1]: 1.22

SMILES: CC1(C)CC(=O)c2cc(OCc3ccc([N+](=O)[O-])cc3)c(OCc3ccc([N+](=O)[O-])cc3)cc2O1
- fold change (FC) [1]: 1.76
